Laboratory results taken from ChEMBL document CHEMBL3797143, “Novel S1P1 receptor agonists - Part 5: From amino-to alkoxy-pyridines” (Eur J Med Chem, 2016).

Tests used:
[1] = biological target: Sphingosine 1-phosphate receptor 3 (Homo sapiens, UniProt Q99500); test: Agonist activity at human recombinant S1PR3 expressed in CHO cell membranes incubated for 30 mins by [35S]GTPgammaS binding assay in presence of GDP; assay type: functional
How it was run: (§1)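 Membranes from CHO cells expressing recombinant human S1P1 or S1P3. Compounds were preincubated with membranes for 30 min at room temperature. Reaction stopped by filtration, membrane-bound 35S-GTPγS counted. Geometric mean of ≥3 independent runs.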

[2] = Plasma concentration in Wistar rat at 10 mg/kg administered via oral gavage measured after 24 hrs by LC-MS/MS analysis; assay type: ADME, organism-based
How it was run: (§2)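 Male Wistar rats received 10 mg/kg orally by gavage. Blood was drawn at the listed times into EDTA tubes, and plasma was prepared by centrifugation at 3000 g for 10 min at 4 °C. Limit of quantification 3 nM.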

[3] = tested on: Rattus norvegicus; test: Decrease in peripheral blood lymphocyte count in Wistar rat at 10 mg/kg administered via oral gavage measured after 24 hrs; assay type: functional; design: scale not given: the % may be the effect or the level left
How it was run: (§3)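 Male Wistar rats (RccHan:WIST) were given 10 mg/kg orally by gavage in vehicle containing 5% DMSO. Blood drawn by sublingual vein puncture under isoflurane before dosing and at the listed times after dosing. Lymphocytes counted on a haematology analyser. Results are % change from baseline, mean of 6-8 animals.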

[4] = Plasma concentration in Wistar rat at 10 mg/kg administered via oral gavage measured after 72 hrs by LC-MS/MS analysis; assay type: ADME, organism-based; how it was run: as §2
[5] = tested on: Rattus norvegicus; test: Decrease in peripheral blood lymphocyte count in Wistar rat at 10 mg/kg administered via oral gavage measured after 3 hrs; assay type: functional; design: scale not given: the % may be the effect or the level left; how it was run: as §3
[6] = tested on: Rattus norvegicus; test: Decrease in peripheral blood lymphocyte count in Wistar rat at 10 mg/kg administered via oral gavage measured after 6 hrs; assay type: functional; design: scale not given: the % may be the effect or the level left; how it was run: as §3
[7] = Phototoxicity in Balb/c mouse 3T3 clone A31 cells assessed as inhibition of cell viability measured as photo irritancy factor at 0.05 to 100 uM preincubated for 1 hr followed by UVA irradiation measured after 24 hrs by neutral red uptake assay relative to control; assay type: functional
[8] = Plasma concentration in Wistar rat at 10 mg/kg administered via oral gavage measured after 6 hrs by LC-MS/MS analysis; assay type: ADME, organism-based; how it was run: as §2
[9] = tested on: Rattus norvegicus; test: Decrease in peripheral blood lymphocyte count in Wistar rat at 10 mg/kg administered via oral gavage measured after 72 hrs; assay type: functional; design: scale not given: the % may be the effect or the level left; how it was run: as §3
[10] = Plasma concentration in Wistar rat at 10 mg/kg administered via oral gavage measured after 3 hrs by LC-MS/MS analysis; assay type: ADME, organism-based; how it was run: as §2
[11] = Phototoxicity in Balb/c mouse 3T3 clone A31 cells assessed as AUC of UV spectra between 310 and 350 nm normalized to compound concentration at 0.05 to 100 uM preincubated for 1 hr followed by UVA irradiation measured after 24 hrs by neutral red uptake assay relative to control; assay type: functional
[12] = tested on: Rattus norvegicus; test: Time duration of maximum lymphocyte count reduction in Wistar rat at 10 mg/kg administered via oral gavage; assay type: functional
How it was run: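 Duration of action is the latest sampling time at which maximal lymphocyte-count reduction was still seen. Male Wistar rats received 10 mg/kg orally, and blood lymphocytes were counted before dosing and at 3, 6 and 24 h (later times in some cases). Mean of 6-8 animals.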

[13] = biological target: Sphingosine 1-phosphate receptor 1 (Homo sapiens, UniProt P21453); test: Agonist activity at human recombinant S1PR1 expressed in CHO cell membranes incubated for 30 mins by [35S]GTPgammaS binding assay in presence of GDP; assay type: functional; how it was run: as §1
[14] = Half life in Wistar rat at 10 mg/kg administered via oral gavage by LC-MS/MS analysis; assay type: ADME, organism-based; details: in vivo
How it was run: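 Oral half-life was calculated from plasma concentrations measured in the lymphocyte-count study, in which male Wistar rats received 10 mg/kg orally. Plasma was prepared from EDTA blood by centrifugation at 3000 g for 10 min at 4 °C.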

[15] = Plasma concentration in Wistar rat at 10 mg/kg administered via oral gavage measured after 96 hrs by LC-MS/MS analysis; assay type: ADME, organism-based; how it was run: as §2
[16] = tested on: Rattus norvegicus; test: Decrease in peripheral blood lymphocyte count in Wistar rat at 10 mg/kg administered via oral gavage measured after 144 hrs; assay type: functional; design: scale not given: the % may be the effect or the level left; how it was run: as §3
[17] = tested on: Rattus norvegicus; test: Decrease in peripheral blood lymphocyte count in Wistar rat at 10 mg/kg administered via oral gavage measured after 96 hrs; assay type: functional; design: scale not given: the % may be the effect or the level left; how it was run: as §3
[18] = Plasma concentration in Wistar rat at 10 mg/kg administered via oral gavage measured after 144 hrs by LC-MS/MS analysis; assay type: ADME, organism-based; how it was run: as §2
[19] = tested on: Rattus norvegicus; test: Decrease in peripheral blood lymphocyte count in Wistar rat at 10 mg/kg administered via oral gavage measured after 48 hrs; assay type: functional; design: scale not given: the % may be the effect or the level left; how it was run: as §3

Sequence of Sphingosine 1-phosphate receptor 3 (Q99500 whole entry): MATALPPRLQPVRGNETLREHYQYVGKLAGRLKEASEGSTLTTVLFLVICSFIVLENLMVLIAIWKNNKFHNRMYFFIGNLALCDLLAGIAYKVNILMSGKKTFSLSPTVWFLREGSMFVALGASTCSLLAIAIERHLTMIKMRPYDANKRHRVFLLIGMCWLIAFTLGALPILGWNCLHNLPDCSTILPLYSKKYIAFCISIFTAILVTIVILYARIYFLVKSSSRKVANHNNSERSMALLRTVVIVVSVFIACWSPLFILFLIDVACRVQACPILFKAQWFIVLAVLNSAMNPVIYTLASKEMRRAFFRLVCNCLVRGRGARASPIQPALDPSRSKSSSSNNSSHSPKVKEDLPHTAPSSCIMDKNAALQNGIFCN
Sequence of Sphingosine 1-phosphate receptor 1 (P21453 whole entry): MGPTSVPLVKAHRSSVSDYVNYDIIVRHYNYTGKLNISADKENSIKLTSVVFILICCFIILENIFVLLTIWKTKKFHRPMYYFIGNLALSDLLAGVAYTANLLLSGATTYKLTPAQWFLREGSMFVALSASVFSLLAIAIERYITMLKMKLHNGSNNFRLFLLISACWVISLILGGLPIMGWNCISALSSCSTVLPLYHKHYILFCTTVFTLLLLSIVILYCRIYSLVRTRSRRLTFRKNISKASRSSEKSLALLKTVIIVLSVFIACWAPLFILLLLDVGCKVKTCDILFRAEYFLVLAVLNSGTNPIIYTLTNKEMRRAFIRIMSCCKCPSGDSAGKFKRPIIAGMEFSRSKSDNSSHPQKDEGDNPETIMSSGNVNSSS

| EC50 [1] | concentration at 24 h [2] | concentration at 72 h [4] | concentration at 6 h [8] | concentration at 3 h [10] | EC50 [13] | half-life [14] | concentration at 96 h [15] | concentration at 144 h [18] | SMILES | Activity [3] | Activity [5] | Activity [6] | Ratio [7] | Activity [9] | Ratio [11] | Time [12] | Activity [16] | Activity [17] | Activity [19] |
| --- | --- | --- | --- | --- | --- | --- | --- | --- | --- | --- | --- | --- | --- | --- | --- | --- | --- | --- | --- |
| 190 nM | 790 nM | 67 nM | 2040 nM | 2200 nM | 1 nM | 13 h |  |  | CCc1cc(-c2noc(-c3cc(C)nc(OC4CCCC4)c3)n2)cc(C)c1OC[C@@H](O)CNC(=O)CO | 74% | 69% | 66% | 7.5 | 43% | 0.12 | 24 h |  |  |  |
| 71 nM | 1070 nM |  | 1860 nM | 2050 nM |  | 18 h | 68 nM | 12 nM | CCc1cc(-c2noc(-c3cc(OC)nc(C4CCCC4)c3)n2)cc(C)c1OC[C@@H](O)CNC(=O)CO | 70% | 62% | 65% | 2.3 |  | 0.09 | 24 h | 20% | 50% |  |
| 27 nM |  |  |  |  | 0.3 nM |  |  |  | CCc1cc(-c2noc(-c3cc(CC(C)C)nc(OC)c3)n2)cc(C)c1OC[C@@H](O)CNC(=O)CO | 66% | 57% | 59% |  |  |  | 48 h |  |  | 59% |
